From ChEMBL document CHEMBL4477254, “Synthesis and biological evaluation of some novel triazole hybrids of curcumin mimics and their selective anticancer activity against breast and prostate cancer cell lines” (Bioorg Med Chem Lett, 2016) come the findings set out here.

Converted amounts (≈) assume the structure as drawn. A value given as a limit tells only on which side of the number the result lay.

In series [1] the test system is MCF7. Kind of series: Cytotoxicity against human MCF7 cells assessed as decrease in cell viability after 24 hrs by MTT assay. It is filed as functional, cell-based. As to conditions: MCF7, 24 h. The gist of the method:
(§1)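 Cell viability by MTT after 24 h compound exposure; curcumin as standard. IC50 in µM from three independent experiments, expressed as mean ± SE.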

Series [2] deals with MDA-MB-231. Kind of series: Cytotoxicity against human MDA-MB-231 cells assessed as decrease in cell viability after 24 hrs by MTT assay. The series is classed as functional, cell-based. As to conditions: MDA-MB-231, 24 h. The gist of the method: as §1
The test system of series [3] is 4T1. Kind of series: Cytotoxicity against mouse 4T1 cells assessed as decrease in cell viability after 24 hrs by MTT assay. The series is classed as functional, cell-based. The conditions noted are these: 4T1, 24 h. A digest of the protocol:
as §1

Series [4] deals with PC-3. Kind of series: Cytotoxicity against human PC3 cells assessed as decrease in cell viability after 24 hrs by MTT assay. The series is classed as functional, cell-based. The conditions noted are these: PC-3, 24 h. The gist of the method:
as §1

Series [5] concerns DU-145. Kind of series: Cytotoxicity against human DU145 cells assessed as decrease in cell viability after 24 hrs by MTT assay. The series is classed as functional, cell-based. As to conditions: DU-145, 24 h. The gist of the method: as §1
The subject of series [6] is HEK293. Kind of series: Cytotoxicity against human HEK293 cells assessed as decrease in cell viability after 24 hrs by MTT assay. It is filed as cell-based. As to conditions: HEK293, 24 h. A digest of the protocol: as §1
Series [7] has as its system DU-145. Kind of series: Potency index, ratio of curcumin IC50 to compound IC50 in human DU145 cells. The series is classed as functional. A digest of the protocol: (§2)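 IC50 came from an MTT viability assay after 24 h compound exposure, with curcumin run as the standard. Values are mean ± SE of three independent experiments. The index is the curcumin IC50 divided by the compound IC50 in the same cell line.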

The subject of series [8] is PC-3. Kind of series: Potency index, ratio of curcumin IC50 to compound IC50 in human PC3 cells. The series is classed as functional. The gist of the method:
as §2

In series [9] the test system is MDA-MB-231. Kind of series: Potency index, ratio of curcumin IC50 to compound IC50 in human MDA-MB-231 cells. The series is classed as functional. A digest of the protocol:
as §2

In series [10] the test system is 4T1. Kind of series: Potency index, ratio of curcumin IC50 to compound IC50 in mouse 4T1 cells. It is filed as functional. A digest of the protocol:
as §2

Series [11] concerns PC-3. Kind of series: Induction of mitochondrial membrane depolarization in human PC3 cells at 3 uM after 24 hrs by JC-1 staining based flow cytometry (reference value: 4.51%). It is filed as functional.
Series [12] concerns MCF7. Kind of series: Induction of mitochondrial membrane depolarization in human MCF7 cells at 10 uM after 24 hrs by JC-1 staining based flow cytometry (reference value: 11%). The series is classed as functional.
Series [13] in a line: Solubility of the compound in distilled water after 24 hrs by HPLC based shake flask method. It is filed as physicochemical.
Series [14] in a line: Drug metabolism in liver microsomes (unknown origin) assessed as compound remaining after 5 mins in presence of NADPH by UPLC analysis. The series is classed as ADME, Microsome. The conditions noted are these: read-out: Drug metabolism. The gist of the method: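 Microsomal metabolic stability; percentage of compound remaining intact measured after 5 min incubation in presence of microsomes.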

Series [15] in a line: Elimination rate constant in liver microsomes (unknown origin) assessed as compound remaining measured up to 60 mins by UPLC analysis. The series is classed as ADME, Microsome.
A short description of series [16]: Half life in liver microsomes (unknown origin) in presence of NADPH by UPLC analysis. It is filed as ADME, Microsome.
Series [17] is described as follows: Intrinsic clearance in liver microsomes (unknown origin) assessed per mg of protein in presence of NADPH by UPLC analysis. It is filed as ADME, Microsome.
Series [18] in a line: Intrinsic hepatic clearance in liver microsomes (unknown origin) assessed per mg of protein in presence of NADPH by UPLC analysis. The series is classed as ADME, Microsome. As to conditions: read-out: CLH (converted).

On to `O=C1/C(=C/c2ccccc2F)CN(Cc2cn(Cc3ccccc3Cl)nn2)C/C1=C\c1ccccc1F`, for which the IC50 in series [1] was determined as 10 µM; in series [2], 16.5 µM; in series [3], 5.3 µM; in [4], 7.1 µM; in series [5] it was 7.5 µM; in series [6], 33.2 µM. Also, the Ratio IC50 is ≤ 9.5 in series [7], “<=5.7” in [8], “<=8.3” in series [9] and “<=9.3” in [10].

Take `N#CC(C#N)=NNc1cccc(Cl)c1` [CARBONYL CYANIDE M-CHLOROPHENYLHYDRAZONE]: the Activity in series [11] is reported as 35.82%; in series [12], 86.65%.

`COc1cc(/C=C/C(=O)CC(=O)/C=C/c2ccc(O)c(OC)c2)ccc1O` [CURCUMIN]: the IC50 in series [1] is 83.1 µM; in [2], 75.3 µM; in series [3], 49.4 µM; in [4] it was 39 µM; in series [5] it was 41 µM; in series [6], 94.1 µM. Besides, in series [13], the thermodynamic solubility at 24 h came to 0.06 µg/mL (≈ 0.163 µM). In [14], the remaining at 5 min turned out to be 45%. Also, in [15], the k el at 1 h is 0.00085 s⁻¹. Further, the half-life in [16] was found to be 13.7 min. For the same compound, in series [17], the CLint amounted to 101 µL/min/mg. Further, in series [18], the CLint scaled was 182 L/h/kg.
